Calls of active or inactive are those of the source. The rule behind the calls is not given here.
Legend:
MDCK = assay: Cytotoxicity against MDCK cells at 50 uM after 40 hrs by CellTiter-Glo assay; type: cell-based, Canis lupus familiaris; details: dog
Summary of the method: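 Single-concentration toxicity screen at 50 μM final on MDCK cells for 40 h, read by CellTiter-Glo. 0.5% DMSO final as negative control. Triplicate experiments, standard deviations shown.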

Influenza A virus [1] = assay: Antiviral activity against Influenza A virus A/WSN/33/H1N1 infected in MDCK cells assessed as reduction in virus-induced cytopathic effect at 50 uM after 40 hrs by CellTiter-Glo assay; type: functional, organism-based
Summary of the method: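 Single-concentration screen at 50 μM final. MDCK cells infected with A/WSN/33 (H1N1) at MOI 0.1 in DMEM/1% FBS with TPCK-trypsin for 40 h, viability by CellTiter-Glo. 0.5% DMSO final as negative control, oseltamivir as positive control. Triplicate experiments, standard deviations shown.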

Influenza A virus [2] = assay: Antiviral activity against Influenza A virus A/WSN/33/H1N1 infected in MDCK cells assessed as reduction in virus-induced cytopathic effect after 40 hrs by CellTiter-Glo assay; type: functional, organism-based; details: A/WSN/33/H1N1, MDCK
Summary of the method: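 MDCK cells seeded overnight, infected with influenza A/WSN/33 (H1N1) at MOI 0.1. Kept in DMEM with 1% FBS, test compound, TPCK-treated trypsin and 1% final DMSO for 40 h. Cell viability read by CellTiter-Glo luminescence. IC50 taken from dose-response.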

[3] = Cytotoxicity against MDCK cells after 40 hrs by CellTiter-Glo assay; type: cell-based, Canis lupus familiaris; details: dog
Summary of the method: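 MDCK cells grown overnight in medium with 1% FBS, then exposed to increasing compound concentrations for 40 h. Viability measured by CellTiter-Glo luminescence, and CC50 derived from it.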

SMILES	Activity (MDCK)	other results
C[C@H]1[C@H](C)CC[C@]2(C(=O)NCCNC(=O)c3cc(OCc4ccccc4)c(OCc4ccccc4)c(OCc4ccccc4)c3)CC[C@]3(C)C(=CC[C@@H]4[C@@]5(C)CC[C@H](O)C(C)(C)[C@@H]5CC[C@]43C)[C@H]12	Non-Toxic	Activity (Influenza A virus [1]): Active; IC50 (Influenza A virus [2]): 32.9 µM; CC50 at 40 h [3]: > 100 µM
CCOC(=O)C1=C[C@@H](OC(CC)CC)[C@H](NC(C)=O)[C@@H](N)C1 [OSELTAMIVIR]		IC50 (Influenza A virus [2]): 16.5 µM; CC50 at 40 h [3]: > 200 µM
C[C@H]1[C@H](C)CC[C@]2(C(=O)NCCNC(=O)/C=C/c3ccc(O)cc3)CC[C@]3(C)C(=CC[C@@H]4[C@@]5(C)CC[C@H](O)C(C)(C)[C@@H]5CC[C@]43C)[C@H]12	Non-Toxic	
C[C@H]1[C@H](C)CC[C@]2(C(=O)NCCNC(=O)/C=C/c3ccccc3)CC[C@]3(C)C(=CC[C@@H]4[C@@]5(C)CC[C@H](O)C(C)(C)[C@@H]5CC[C@]43C)[C@H]12	Non-Toxic	Activity (Influenza A virus [1]): Active; IC50 (Influenza A virus [2]): 18.3 µM; CC50 at 40 h [3]: > 100 µM
CC1(C)CC[C@]2(C(=O)NCCNC(=O)c3ccc(O)cc3O)[C@H](O)C[C@]3(C)C(=CC[C@@H]4[C@@]5(C)CC[C@H](O)C(C)(C)[C@@H]5CC[C@]43C)[C@@H]2C1	Toxic	
C[C@H]1[C@H](C)CC[C@]2(C(=O)NCCNC(=O)c3ccc(OCc4ccccc4)cc3)CC[C@]3(C)C(=CC[C@@H]4[C@@]5(C)CC[C@H](O)C(C)(C)[C@@H]5CC[C@]43C)[C@H]12	Non-Toxic	
CC1(C)CC[C@]2(C(=O)NCCNC(=O)c3cc(OCc4ccccc4)cc(OCc4ccccc4)c3)[C@H](O)C[C@]3(C)C(=CC[C@@H]4[C@@]5(C)CC[C@H](O)C(C)(C)[C@@H]5CC[C@]43C)[C@@H]2C1	Non-Toxic	
CC1(C)CC[C@]2(C(=O)NCCNC(=O)c3cc(O)cc(O)c3)[C@H](O)C[C@]3(C)C(=CC[C@@H]4[C@@]5(C)CC[C@H](O)C(C)(C)[C@@H]5CC[C@]43C)[C@@H]2C1	Toxic	
C=C(C)[C@@H]1CC[C@]2(C(=O)NCCNC(=O)c3cc(O)cc(O)c3)CC[C@]3(C)[C@H](CC[C@@H]4[C@@]5(C)CC[C@H](O)C(C)(C)[C@@H]5CC[C@]43C)[C@@H]12	Toxic	
CC1(C)CC[C@]2(C(=O)NCCNC(=O)/C=C/c3ccccc3)CC[C@]3(C)C(=CC[C@@H]4[C@@]5(C)CC[C@H](O)C(C)(C)[C@@H]5CC[C@]43C)[C@@H]2C1	Toxic	
C=C(C)[C@@H]1CC[C@]2(C(=O)NCCNC(=O)c3ccc(O)cc3)CC[C@]3(C)[C@H](CC[C@@H]4[C@@]5(C)CC[C@H](O)C(C)(C)[C@@H]5CC[C@]43C)[C@@H]12	Toxic	
CC1(C)CC[C@]2(C(=O)NCCNC(=O)c3cc(OCc4ccccc4)c(OCc4ccccc4)c(OCc4ccccc4)c3)CC[C@]3(C)C(=CC[C@@H]4[C@@]5(C)CC[C@H](O)C(C)(C)[C@@H]5CC[C@]43C)[C@@H]2C1	Non-Toxic	Activity (Influenza A virus [1]): Active
CC1(C)CC[C@]2(C(=O)NCCNC(=O)c3ccc(OCc4ccccc4)cc3)[C@H](O)C[C@]3(C)C(=CC[C@@H]4[C@@]5(C)CC[C@H](O)C(C)(C)[C@@H]5CC[C@]43C)[C@@H]2C1	Non-Toxic	
C=C(C)[C@@H]1CC[C@]2(C(=O)NCCNC(=O)c3ccc(OCc4ccccc4)cc3)CC[C@]3(C)[C@H](CC[C@@H]4[C@@]5(C)CC[C@H](O)C(C)(C)[C@@H]5CC[C@]43C)[C@@H]12	Non-Toxic	
C=C(C)[C@@H]1CC[C@]2(C(=O)NCCNC(=O)/C=C/c3ccccc3)CC[C@]3(C)[C@H](CC[C@@H]4[C@@]5(C)CC[C@H](O)C(C)(C)[C@@H]5CC[C@]43C)[C@@H]12	Non-Toxic	
C[C@H]1[C@H](C)CC[C@]2(C(=O)NCCNC(=O)c3cc(O)c(O)c(O)c3)CC[C@]3(C)C(=CC[C@@H]4[C@@]5(C)CC[C@H](O)C(C)(C)[C@@H]5CC[C@]43C)[C@H]12	Toxic	
CC1(C)CC[C@]2(C(=O)NCCNC(=O)c3cc(O)cc(O)c3)CC[C@]3(C)C(=CC[C@@H]4[C@@]5(C)CC[C@H](O)C(C)(C)[C@@H]5CC[C@]43C)[C@@H]2C1	Toxic	
CC1(C)CC[C@]2(C(=O)NCCNC(=O)c3ccccc3O)[C@H](O)C[C@]3(C)C(=CC[C@@H]4[C@@]5(C)CC[C@H](O)C(C)(C)[C@@H]5CC[C@]43C)[C@@H]2C1	Non-Toxic	Activity (Influenza A virus [1]): Active; IC50 (Influenza A virus [2]): 5.84 µM; CC50 at 40 h [3]: > 100 µM
C=C(C)[C@@H]1CC[C@]2(C(=O)NCCNC(=O)c3cc(OCc4ccccc4)c(OCc4ccccc4)c(OCc4ccccc4)c3)CC[C@]3(C)[C@H](CC[C@@H]4[C@@]5(C)CC[C@H](O)C(C)(C)[C@@H]5CC[C@]43C)[C@@H]12	Non-Toxic	

SMILES	Activity (MDCK)	other results
CC1(C)CC[C@]2(C(=O)NCCNC(=O)c3cc(OCc4ccccc4)c(OCc4ccccc4)c(OCc4ccccc4)c3)[C@H](O)C[C@]3(C)C(=CC[C@@H]4[C@@]5(C)CC[C@H](O)C(C)(C)[C@@H]5CC[C@]43C)[C@@H]2C1	Non-Toxic	Activity (Influenza A virus [1]): Active
C[C@H]1[C@H](C)CC[C@]2(C(=O)NCCNC(=O)c3ccc(O)cc3)CC[C@]3(C)C(=CC[C@@H]4[C@@]5(C)CC[C@H](O)C(C)(C)[C@@H]5CC[C@]43C)[C@H]12	Toxic	
CC1(C)CC[C@]2(C(=O)NCCNC(=O)c3cc(OCc4ccccc4)cc(OCc4ccccc4)c3)CC[C@]3(C)C(=CC[C@@H]4[C@@]5(C)CC[C@H](O)C(C)(C)[C@@H]5CC[C@]43C)[C@@H]2C1	Non-Toxic	
C=C(C)[C@@H]1CC[C@]2(C(=O)NCCNC(=O)c3ccc(O)cc3O)CC[C@]3(C)[C@H](CC[C@@H]4[C@@]5(C)CC[C@H](O)C(C)(C)[C@@H]5CC[C@]43C)[C@@H]12	Toxic	
CC1(C)CC[C@]2(C(=O)NCCNC(=O)/C=C/c3ccc(O)cc3)[C@H](O)C[C@]3(C)C(=CC[C@@H]4[C@@]5(C)CC[C@H](O)C(C)(C)[C@@H]5CC[C@]43C)[C@@H]2C1	Non-Toxic	
CC1(C)CC[C@]2(C(=O)NCCNC(=O)c3ccc(O)cc3)CC[C@]3(C)C(=CC[C@@H]4[C@@]5(C)CC[C@H](O)C(C)(C)[C@@H]5CC[C@]43C)[C@@H]2C1	Non-Toxic	
CC1(C)CC[C@]2(C(=O)NCCNC(=O)c3ccc(OCc4ccccc4)cc3)CC[C@]3(C)C(=CC[C@@H]4[C@@]5(C)CC[C@H](O)C(C)(C)[C@@H]5CC[C@]43C)[C@@H]2C1	Non-Toxic	
CC1(C)CC[C@]2(C(=O)NCCNC(=O)/C=C/c3ccc(O)cc3)CC[C@]3(C)C(=CC[C@@H]4[C@@]5(C)CC[C@H](O)C(C)(C)[C@@H]5CC[C@]43C)[C@@H]2C1	Non-Toxic	
CC1(C)CC[C@]2(C(=O)NCCNC(=O)c3ccc(O)cc3)[C@H](O)C[C@]3(C)C(=CC[C@@H]4[C@@]5(C)CC[C@H](O)C(C)(C)[C@@H]5CC[C@]43C)[C@@H]2C1	Toxic	
C=C(C)[C@@H]1CC[C@]2(C(=O)NCCNC(=O)c3cc(O)c(O)c(O)c3)CC[C@]3(C)[C@H](CC[C@@H]4[C@@]5(C)CC[C@H](O)C(C)(C)[C@@H]5CC[C@]43C)[C@@H]12	Toxic	Activity (Influenza A virus [1]): Active
C[C@H]1[C@H](C)CC[C@]2(C(=O)NCCNC(=O)c3ccc(O)cc3O)CC[C@]3(C)C(=CC[C@@H]4[C@@]5(C)CC[C@H](O)C(C)(C)[C@@H]5CC[C@]43C)[C@H]12	Toxic	
C=C(C)[C@@H]1CC[C@]2(C(=O)NCCNC(=O)c3cc(OCc4ccccc4)cc(OCc4ccccc4)c3)CC[C@]3(C)[C@H](CC[C@@H]4[C@@]5(C)CC[C@H](O)C(C)(C)[C@@H]5CC[C@]43C)[C@@H]12	Non-Toxic	
CC1(C)CC[C@]2(C(=O)NCCNC(=O)/C=C/c3ccccc3)[C@H](O)C[C@]3(C)C(=CC[C@@H]4[C@@]5(C)CC[C@H](O)C(C)(C)[C@@H]5CC[C@]43C)[C@@H]2C1	Toxic	
C[C@H]1[C@H](C)CC[C@]2(C(=O)NCCNC(=O)c3cc(O)cc(O)c3)CC[C@]3(C)C(=CC[C@@H]4[C@@]5(C)CC[C@H](O)C(C)(C)[C@@H]5CC[C@]43C)[C@H]12	Toxic	
CC1(C)CC[C@]2(C(=O)NCCNC(=O)c3ccc(O)cc3O)CC[C@]3(C)C(=CC[C@@H]4[C@@]5(C)CC[C@H](O)C(C)(C)[C@@H]5CC[C@]43C)[C@@H]2C1	Toxic	
CC1(C)CC[C@]2(C(=O)NCCNC(=O)c3cc(O)c(O)c(O)c3)CC[C@]3(C)C(=CC[C@@H]4[C@@]5(C)CC[C@H](O)C(C)(C)[C@@H]5CC[C@]43C)[C@@H]2C1	Toxic	
CC1(C)CC[C@]2(C(=O)NCCNC(=O)c3cc(O)c(O)c(O)c3)[C@H](O)C[C@]3(C)C(=CC[C@@H]4[C@@]5(C)CC[C@H](O)C(C)(C)[C@@H]5CC[C@]43C)[C@@H]2C1	Toxic	
C[C@H]1[C@H](C)CC[C@]2(C(=O)NCCNC(=O)c3cc(OCc4ccccc4)cc(OCc4ccccc4)c3)CC[C@]3(C)C(=CC[C@@H]4[C@@]5(C)CC[C@H](O)C(C)(C)[C@@H]5CC[C@]43C)[C@H]12	Non-Toxic	
